From ChEMBL document CHEMBL1137787 (J Med Chem, 2009) come the findings set out here.

Test [1] concerns the target T1, Metabotropic glutamate receptor 5 (Rattus norvegicus, UniProt P31424). Briefly: (§1) Positive allosteric modulator activity at rat mGlu5 receptor expressed in HEK293 cells assessed as potentiation of glutamate-induced response relative to glutamate. It is filed as cell-based.
In test [2] the target is T1, Metabotropic glutamate receptor 5. Nature of the test: Antagonist activity at rat mGlu5 receptor expressed in HEK293 cells assessed as inhibition of glutamate-induced response. Type of test: functional, cell-based.
Test [3] deals with Metabotropic glutamate receptor 5 (Rattus norvegicus) (UniProt P31424). Described as §1. Type of test: cell-based.
Test [4] shares this target. Nature of the test: Positive allosteric modulator activity at rat mGlu5 receptor expressed in HEK293 cells assessed as fold shift in glutamate induced response at 10 uM. Type of test: cell-based.
Test [5] deals with Rattus norvegicus. Briefly: Antipsychotic activity in Sprague-Dawley rat assessed as reversal of amphetamine-induced hyperlocomotion administered ip 30 mins before amphetamine-challenge. It is filed as functional, organism-based. The gist of the method: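 Rats were given the test compound i.p. at 3, 10 or 30 mg/kg in 10% Tween 80 vehicle. Thirty minutes later they received amphetamine, 1 mg/kg s.c. Locomotor activity was then measured. Test compound or vehicle alone was also assessed without amphetamine.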

Test [6] concerns the target Metabotropic glutamate receptor 7 (Homo sapiens, UniProt Q14831). Nature of the test: Antagonist activity at mGlu7 receptor. Type of test: functional.
Test [7] addresses Metabotropic glutamate receptor 3 (Homo sapiens, UniProt Q14832). Nature of the test: Antagonist activity at mGlu3 receptor. Type of test: functional.
For test [8], the target named is Metabotropic glutamate receptor 8 (Homo sapiens, UniProt O00222). Nature of the test: Antagonist activity at mGlu8 receptor. Type of test: functional.
Test [9] deals with Metabotropic glutamate receptor 1 (Homo sapiens, UniProt Q13255). Nature of the test: Antagonist activity at mGlu1 receptor. Type of test: functional.
The target of test [10] is Metabotropic glutamate receptor 2 (Homo sapiens, UniProt Q14416). Nature of the test: Antagonist activity at mGlu2 receptor. Type of test: functional.
The target in test [11] is Metabotropic glutamate receptor 5 (Rattus norvegicus) (UniProt P31424). Briefly: Antagonist activity at rat mGlu5 receptor expressed in HEK293 cells assessed as inhibition of glutamate-induced response at 10 uM. It is filed as functional, cell-based. Also on record: scale not given: the % may be the effect or the level left.
Test [12] relates to Rattus norvegicus. Briefly: Anxiolytic activity against Sprague-Dawley rat Geller-Seifter conflict model assessed as increase punished response rate at 30 mg/kg, ip. To be noted: route intraperitoneal. It is filed as functional. The essentials: (§2)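 Modified Geller-Seifter conflict schedule with punished and unpunished components. Animals were tested on 1, 3, 10 and 30 mg/kg and on vehicle. Read-out was the number of responses in each component, as mean ± SEM for eighteen animals. Analysis used ANOVA with Newman-Keuls post hoc comparison to vehicle.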

Test [13] concerns Rattus norvegicus. Nature of the test: Anxiolytic activity against ip dosed Sprague-Dawley rat Geller-Seifter conflict model assessed as increase in punished response. It is filed as functional, organism-based. The essentials: as §2
For test [14], the target named is Metabotropic glutamate receptor 4 (Homo sapiens, UniProt Q14833). Briefly: Antagonist activity at mGlu4 receptor. Type of test: functional.

As usually defined, the EC50 is the concentration that produces a half-maximal response. As usually defined, the IC50 is the point on the concentration scale where inhibition reaches its midpoint.

Each structure is given as a SMILES string. Active and inactive are the calls of the source. No cut-off for these calls is given here.

T1 sequence (P31424 whole entry): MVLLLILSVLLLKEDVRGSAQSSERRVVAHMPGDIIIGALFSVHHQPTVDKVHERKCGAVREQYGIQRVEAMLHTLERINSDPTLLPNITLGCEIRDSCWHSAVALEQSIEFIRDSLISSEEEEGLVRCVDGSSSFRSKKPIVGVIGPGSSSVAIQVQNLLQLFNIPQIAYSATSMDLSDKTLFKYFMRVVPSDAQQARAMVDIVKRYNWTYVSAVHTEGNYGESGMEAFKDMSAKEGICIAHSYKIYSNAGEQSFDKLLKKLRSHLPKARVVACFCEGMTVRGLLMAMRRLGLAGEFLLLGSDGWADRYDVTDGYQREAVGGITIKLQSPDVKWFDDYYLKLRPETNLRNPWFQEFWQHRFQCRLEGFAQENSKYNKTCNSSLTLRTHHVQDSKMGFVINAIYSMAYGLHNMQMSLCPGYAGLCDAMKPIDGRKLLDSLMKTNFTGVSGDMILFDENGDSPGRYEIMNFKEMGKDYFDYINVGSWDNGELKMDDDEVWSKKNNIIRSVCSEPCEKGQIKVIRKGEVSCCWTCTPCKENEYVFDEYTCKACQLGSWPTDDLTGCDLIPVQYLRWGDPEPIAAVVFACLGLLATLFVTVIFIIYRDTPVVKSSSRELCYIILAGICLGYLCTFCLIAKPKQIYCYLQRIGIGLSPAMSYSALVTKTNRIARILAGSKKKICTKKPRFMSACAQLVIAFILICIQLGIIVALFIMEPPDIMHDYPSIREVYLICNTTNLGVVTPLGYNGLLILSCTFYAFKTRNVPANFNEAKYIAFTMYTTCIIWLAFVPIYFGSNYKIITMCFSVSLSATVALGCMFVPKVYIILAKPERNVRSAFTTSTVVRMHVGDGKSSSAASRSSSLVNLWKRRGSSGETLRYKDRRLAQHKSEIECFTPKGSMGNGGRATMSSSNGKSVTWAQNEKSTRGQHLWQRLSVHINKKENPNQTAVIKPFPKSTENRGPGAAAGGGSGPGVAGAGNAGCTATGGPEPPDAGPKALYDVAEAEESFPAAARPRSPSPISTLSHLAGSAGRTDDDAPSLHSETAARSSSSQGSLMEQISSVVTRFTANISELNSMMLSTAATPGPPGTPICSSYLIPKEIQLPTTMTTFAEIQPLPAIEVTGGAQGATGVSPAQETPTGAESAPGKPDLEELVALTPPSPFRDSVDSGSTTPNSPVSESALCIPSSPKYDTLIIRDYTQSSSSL
Sequence of Metabotropic glutamate receptor 5 (Rattus norvegicus) (P31424 21-1203 limits assumed): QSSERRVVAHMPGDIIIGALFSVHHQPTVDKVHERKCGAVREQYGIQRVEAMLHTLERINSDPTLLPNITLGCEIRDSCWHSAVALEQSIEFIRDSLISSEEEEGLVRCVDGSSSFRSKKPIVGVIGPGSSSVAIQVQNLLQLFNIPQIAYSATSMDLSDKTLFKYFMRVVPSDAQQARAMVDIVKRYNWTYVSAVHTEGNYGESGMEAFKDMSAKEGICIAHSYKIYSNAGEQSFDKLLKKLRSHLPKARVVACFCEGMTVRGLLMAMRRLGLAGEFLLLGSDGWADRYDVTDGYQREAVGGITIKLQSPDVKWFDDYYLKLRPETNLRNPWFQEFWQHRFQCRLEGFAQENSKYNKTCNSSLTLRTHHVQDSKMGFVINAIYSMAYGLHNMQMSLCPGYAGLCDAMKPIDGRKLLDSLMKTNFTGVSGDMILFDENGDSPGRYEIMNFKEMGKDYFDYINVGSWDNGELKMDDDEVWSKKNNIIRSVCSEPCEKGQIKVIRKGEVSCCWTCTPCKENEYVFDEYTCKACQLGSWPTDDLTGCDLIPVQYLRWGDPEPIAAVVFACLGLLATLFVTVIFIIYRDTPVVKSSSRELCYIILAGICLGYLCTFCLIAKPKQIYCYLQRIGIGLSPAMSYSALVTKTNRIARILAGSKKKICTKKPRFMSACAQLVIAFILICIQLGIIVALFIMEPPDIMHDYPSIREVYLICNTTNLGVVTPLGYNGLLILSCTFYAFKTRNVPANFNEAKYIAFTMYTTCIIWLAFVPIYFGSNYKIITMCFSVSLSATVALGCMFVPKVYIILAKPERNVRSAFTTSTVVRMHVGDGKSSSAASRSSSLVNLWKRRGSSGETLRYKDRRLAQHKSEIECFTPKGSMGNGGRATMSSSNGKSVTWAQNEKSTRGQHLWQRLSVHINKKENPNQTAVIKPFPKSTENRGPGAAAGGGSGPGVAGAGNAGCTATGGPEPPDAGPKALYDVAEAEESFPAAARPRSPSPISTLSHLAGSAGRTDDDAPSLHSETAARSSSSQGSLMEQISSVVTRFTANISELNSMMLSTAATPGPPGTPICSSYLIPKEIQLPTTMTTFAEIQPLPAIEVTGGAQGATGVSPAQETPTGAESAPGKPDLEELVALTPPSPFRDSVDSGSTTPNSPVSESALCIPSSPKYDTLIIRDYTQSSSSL
Sequence of Metabotropic glutamate receptor 1 (Q13255 whole entry): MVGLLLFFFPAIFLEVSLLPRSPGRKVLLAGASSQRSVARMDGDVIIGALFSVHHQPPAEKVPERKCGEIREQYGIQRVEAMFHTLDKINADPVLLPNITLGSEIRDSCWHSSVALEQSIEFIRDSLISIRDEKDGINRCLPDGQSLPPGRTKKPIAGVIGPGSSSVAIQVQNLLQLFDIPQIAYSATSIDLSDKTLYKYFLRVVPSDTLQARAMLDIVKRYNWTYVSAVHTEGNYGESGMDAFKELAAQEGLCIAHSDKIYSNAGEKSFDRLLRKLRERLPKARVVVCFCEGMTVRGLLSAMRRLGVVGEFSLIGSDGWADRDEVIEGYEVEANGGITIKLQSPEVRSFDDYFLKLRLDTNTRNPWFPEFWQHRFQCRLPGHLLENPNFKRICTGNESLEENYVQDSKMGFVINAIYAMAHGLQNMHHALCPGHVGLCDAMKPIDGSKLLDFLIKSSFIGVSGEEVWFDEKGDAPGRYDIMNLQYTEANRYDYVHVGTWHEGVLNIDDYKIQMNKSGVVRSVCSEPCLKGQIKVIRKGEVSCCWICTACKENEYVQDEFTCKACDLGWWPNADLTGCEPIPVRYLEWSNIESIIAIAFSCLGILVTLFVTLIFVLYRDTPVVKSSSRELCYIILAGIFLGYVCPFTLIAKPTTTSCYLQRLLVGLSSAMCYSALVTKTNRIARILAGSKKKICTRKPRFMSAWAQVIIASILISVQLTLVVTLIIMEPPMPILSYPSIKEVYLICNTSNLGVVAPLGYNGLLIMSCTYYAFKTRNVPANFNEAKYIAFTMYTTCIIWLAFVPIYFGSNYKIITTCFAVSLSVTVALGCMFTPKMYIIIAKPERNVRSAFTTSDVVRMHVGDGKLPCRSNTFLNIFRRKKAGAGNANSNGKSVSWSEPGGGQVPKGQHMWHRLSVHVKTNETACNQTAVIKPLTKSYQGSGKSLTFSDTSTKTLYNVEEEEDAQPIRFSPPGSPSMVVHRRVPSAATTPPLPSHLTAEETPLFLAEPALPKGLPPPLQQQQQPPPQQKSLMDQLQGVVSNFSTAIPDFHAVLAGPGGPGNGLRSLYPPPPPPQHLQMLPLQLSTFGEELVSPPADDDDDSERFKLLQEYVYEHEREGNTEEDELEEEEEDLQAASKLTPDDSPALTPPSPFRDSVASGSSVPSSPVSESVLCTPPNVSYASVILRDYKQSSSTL
Sequence of Metabotropic glutamate receptor 7 (Q14831 whole entry): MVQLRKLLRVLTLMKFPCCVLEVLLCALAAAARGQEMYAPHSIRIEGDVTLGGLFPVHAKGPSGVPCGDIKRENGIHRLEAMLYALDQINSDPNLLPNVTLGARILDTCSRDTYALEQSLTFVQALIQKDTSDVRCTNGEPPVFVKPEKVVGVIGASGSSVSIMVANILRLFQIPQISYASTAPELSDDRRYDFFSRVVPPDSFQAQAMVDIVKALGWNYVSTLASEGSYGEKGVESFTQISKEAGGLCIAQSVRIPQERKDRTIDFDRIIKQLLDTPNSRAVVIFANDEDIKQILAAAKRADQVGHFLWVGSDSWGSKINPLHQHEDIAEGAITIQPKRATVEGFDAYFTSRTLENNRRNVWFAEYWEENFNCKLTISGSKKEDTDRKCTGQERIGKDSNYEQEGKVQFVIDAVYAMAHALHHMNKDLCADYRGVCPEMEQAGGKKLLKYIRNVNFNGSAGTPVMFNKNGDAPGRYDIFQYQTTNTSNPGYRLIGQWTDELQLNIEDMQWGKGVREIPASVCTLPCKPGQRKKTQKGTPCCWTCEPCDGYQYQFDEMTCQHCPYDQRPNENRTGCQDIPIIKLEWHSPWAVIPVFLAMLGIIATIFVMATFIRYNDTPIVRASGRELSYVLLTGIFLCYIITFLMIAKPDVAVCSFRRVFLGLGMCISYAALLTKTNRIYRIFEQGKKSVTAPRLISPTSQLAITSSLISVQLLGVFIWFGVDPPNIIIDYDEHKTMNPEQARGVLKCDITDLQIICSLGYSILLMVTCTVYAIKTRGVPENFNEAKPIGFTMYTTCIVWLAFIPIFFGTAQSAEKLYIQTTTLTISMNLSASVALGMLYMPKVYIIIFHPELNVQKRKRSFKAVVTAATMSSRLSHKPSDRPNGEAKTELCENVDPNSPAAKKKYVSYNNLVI

As for `Cc1ccc(C#Cc2cnc(C(C)(C)C)nc2)cc1`, the EC50 result in test [1] (hek293) is listed as “Not Active”. For the molecule `CCc1ncc(C#Cc2ccc(C)cc2)cn1`, the EC50 entry in test [1] (hek293) is “Not Active”.

Regarding `COc1ncc(C#Cc2ccc(C)cc2)cn1`, the EC50 entry in [1] (hek293) was “Not Active”.

For `Cc1ccc(C#Cc2ncccn2)cc1`, in test [2] (read-out: IC50), the IC50 was greater than 10000 nM. Also, the result in test [3] was inactive. For the molecule `CCOc1ncc(C#Cc2ccccc2)cn1`, the IC50 entry in [2] (hek293) is “Not Active”.

As for `CCc1ncc(C#Cc2ccccc2)cn1`, the EC50 entry in test [1] (hek293) is reported as “Not Active”. Turning to `Cc1ncc(C#Cc2ccccc2)cn1`, the EC50 entry in [1] (hek293) is listed as “Not Active”. For the molecule `Cc1cccc(C#Cc2cnc(C(C)(C)C)nc2)c1`, in test [1] (hek293), the EC50 entry is on record as “Not Active”.

For `CNc1ncc(C#Cc2cccc(C)c2)cn1`, in test [4], the fold change (FC) was determined as 5.9. Moreover, the EC50 in test [1] (read-out: EC50) turned out to be 21.1 nM. For `Cc1cccc(C#Cc2cncnc2)c1`, in test [2] (read-out: IC50), the IC50 is 7.5 nM. `CCOc1ncc(C#Cc2ccc(C)cc2)cn1`: in test [2] (hek293), the half-maximal inhibitory concentration (IC50) entry is “Not Active”. In the case of `C(#Cc1cncnc1)c1ccccc1`, the IC50 in [2] (read-out: IC50) was found to be 486 nM. Further, the Activity in [3] was 29%. Turning to `Cc1ccc(C#Cc2cnc(C)nc2)cc1`, in test [1] (hek293), the EC50 result was “Not Active”. In the case of `CSc1ncc(C#Cc2ccccc2)cn1`, the fold change (FC) in test [4] was 11. Further, the EC50 in test [1] (read-out: EC50) turned out to be 120 nM. As to `Cc1ccc(C#Cc2cncnc2)cc1`, the fold change (FC) in test [4] came to 4.2. For `CSc1ncc(C#Cc2cccc(C)c2)cn1`, the EC50 result in [1] (hek293) is “Not Active”. Take `CCNc1ncc(C#Cc2ccccc2)cn1`: the EC50 entry in test [1] (hek293) is “Not Active”. In the case of `CNc1ncc(C#Cc2ccccc2)cn1`, the fold change (FC) in test [4] is 15. Also, in test [5], the Activity result was “Dose-dependent effect”. Further, the IC50 in [6], in [7], in [8], in test [9] and in test [10] was greater than 10000 nM each time. The EC50 in test [1] (read-out: EC50) worked out at 14.3 nM. Regarding `CCOc1ncc(C#Cc2cccc(C)c2)cn1`, the Activity in test [11] was found to be 100%. The IC50 in [2] (read-out: IC50) was determined as 21.1 nM. `COc1ncc(C#Cc2ccccc2)cn1`: in test [1] (hek293), the EC50 result is reported as “Not Active”. For the molecule `CC(C)(C)c1ncc(C#Cc2ccccc2)cn1`, the fold change (FC) in [4] amounted to 6. Moreover, in test [1] (read-out: EC50), the half-maximal effective concentration (EC50) turned out to be 247 nM. `CSc1ncc(C#Cc2ccc(C)cc2)cn1`: the EC50 result in test [1] (hek293) is “Not Active”. For the molecule `CCNc1ncc(C#Cc2ccc(C)cc2)cn1`, the EC50 result in [1] (hek293) was “Not Active”.

On to `Cc1cccc(C#Cc2cnc(C)nc2)c1`, for which the EC50 entry in [1] (hek293) is reported as “Not Active”.

Regarding `CCc1ncc(C#Cc2cccc(C)c2)cn1`, the EC50 result in [1] (hek293) is listed as “Not Active”.

For the molecule `CNc1ncc(C#Cc2ccc(C)cc2)cn1`, the fold change (FC) in test [4] was 5.7. Moreover, the EC50 in test [1] (read-out: EC50) was 704 nM. Turning to `CCNc1ncc(C#Cc2cccc(C)c2)cn1`, the EC50 result in test [1] (hek293) was “Not Active”.

On to `COc1ncc(C#Cc2cccc(C)c2)cn1`, for which the EC50 entry in [1] (hek293) is “Not Active”.

`C(#Cc1ncccn1)c1ccccc1`: the Activity in test [11] is 100%. Besides, in [2] (read-out: IC50), the IC50 is 195 nM. For `Cc1cccc(C#Cc2ncccn2)c1`, the Activity was 300% in [12], 100% in [11] and “Dose-dependent effect” in test [13]. Also, the IC50 in test [6] is greater than 10000 nM; in test [7], greater than 10000 nM; in test [8], greater than 10000 nM; in [2] (read-out: IC50), 10.8 nM; in [9] it was greater than 10000 nM; in test [14], greater than 10000 nM. The molecule further registered an IC50 in test [10] greater than 10000 nM.
